Laboratory results published in ChEMBL document CHEMBL2029221, “Acylprolinamides: a new class of peptide deformylase inhibitors with in vivo antibacterial activity” (Bioorg Med Chem Lett, 2012).
Values after ≈ are worked out from the molar mass of the structure shown.

Key:
Staphylococcus aureus = test: Antibacterial activity against Staphylococcus aureus Oxford by broth microdilution method; format: functional
Outline: (§1)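 Broth microdilution following NCCLS document M7-A4. Serial two-fold dilutions from 0.06 to 64 mcg/ml were tested. The MIC was the lowest concentration preventing visible growth, with the endpoint read with the aid of a mirror reader.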

Peptide deformylase [1] = target: T1, Peptide deformylase (Staphylococcus aureus, UniProt P68826); test: Inhibition of Staphylococcus aureus PDF assessed as formate release from fMAS peptide substrate after 20 mins by formate dehydrogenase coupled assay
T1 sequence (P68826 whole entry): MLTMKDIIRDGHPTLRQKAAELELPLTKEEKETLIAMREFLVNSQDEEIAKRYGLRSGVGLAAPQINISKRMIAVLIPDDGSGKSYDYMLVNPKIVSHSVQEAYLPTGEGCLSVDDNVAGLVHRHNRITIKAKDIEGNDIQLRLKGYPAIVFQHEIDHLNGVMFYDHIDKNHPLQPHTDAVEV

Peptide deformylase [2] = target: T2, Peptide deformylase (Streptococcus pneumoniae serotype 4 (strain ATCC BAA-334 / TIGR4), UniProt Q9F2F0); test: Inhibition of Streptococcus pneumoniae PDF assessed as formate release from fMAS peptide substrate after 20 mins by formate dehydrogenase coupled assay
T2 sequence (Q9F2F0 whole entry): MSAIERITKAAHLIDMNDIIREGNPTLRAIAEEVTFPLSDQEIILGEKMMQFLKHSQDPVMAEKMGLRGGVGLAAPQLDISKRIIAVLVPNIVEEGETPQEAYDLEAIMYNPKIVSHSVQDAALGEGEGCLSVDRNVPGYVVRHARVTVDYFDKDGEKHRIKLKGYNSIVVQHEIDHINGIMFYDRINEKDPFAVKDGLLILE

[3] = Inhibition of Haemophilus influenzae PDF assessed as formate release from fMAS peptide substrate after 20 mins by formate dehydrogenase coupled assay
Outline: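 Coupled assay in which formate released from the fMAS peptide is oxidized by formate dehydrogenase, reducing NAD to NADH, read as the rise in absorbance at 340. Reactions were started by adding PDF and velocities measured for 20 min at 25 °C. Values are the mean of at least 2 runs.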

Streptococcus pneumoniae = test: Antibacterial activity against Streptococcus pneumoniae 1629 by broth microdilution method; format: functional; outline: as §1
Haemophilus influenzae = test: Antibacterial activity against Haemophilus influenzae Q1 by broth microdilution method; format: functional; outline: as §1
Moraxella catarrhalis = test: Antibacterial activity against Moraxella catarrhalis 1502 by broth microdilution method; format: functional; outline: as §1
Enterococcus faecalis = test: Antibacterial activity against Enterococcus faecalis 7 by broth microdilution method; format: functional; outline: as §1
[4] = Metabolic stability of the compound in human blood assessed as compound remaining at 2000 ng/mL after 2 hrs; format: ADME, tissue-based; settings: read-out: Stability
Outline: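 Samples (n = 3) were spiked into fresh human blood at 2000 ng/mL, incubated at 37 °C for 120 min, and reported as % recovered at 2 h.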

| MIC (Staphylococcus aureus) [µg/mL] | IC50 (Peptide deformylase [1]) [nM] | IC50 (Peptide deformylase [2]) [nM] | IC50 [3] [nM] | MIC (Streptococcus pneumoniae) [µg/mL] | MIC (Haemophilus influenzae) [µg/mL] | MIC (Moraxella catarrhalis) [µg/mL] | MIC (Enterococcus faecalis) [µg/mL] | remaining at 2 h, 2000 ng/mL [4] [%] | SMILES |
| --- | --- | --- | --- | --- | --- | --- | --- | --- | --- |
| 2 (≈ 5.64 µM) | 2.2 | 0.91 | 4.8 | 2 (≈ 5.64 µM) | 0.125 (≈ 0.353 µM) | ≤ 0.06 | 4 (≈ 11.3 µM) |  | NC(=O)NC(=O)[C@@H]1CCCN1C(=O)[C@H](CC1CCCC1)CN(O)C=O |
| 1 (≈ 2.83 µM) | 12 | 4 | 16 | 4 (≈ 11.3 µM) | 0.25 (≈ 0.707 µM) | ≤ 0.06 | 8 (≈ 22.6 µM) |  | CC(=O)NC(=O)[C@@H]1CCCN1C(=O)[C@H](CC1CCCC1)CN(O)C=O |
| 4 (≈ 10.4 µM) | 8 | 1 | 13 | 4 (≈ 10.4 µM) | 0.125 (≈ 0.326 µM) | ≤ 0.06 | 16 (≈ 41.7 µM) |  | COCC(=O)NC(=O)[C@@H]1CCCN1C(=O)[C@H](CC1CCCC1)CN(O)C=O |
| 2 (≈ 5.24 µM) | 5 | 1.5 | 10 | 2 (≈ 5.24 µM) | 0.5 (≈ 1.31 µM) | ≤ 0.06 | 4 (≈ 10.5 µM) |  | CC(C)C(=O)NC(=O)[C@@H]1CCCN1C(=O)[C@H](CC1CCCC1)CN(O)C=O |
| 1 (≈ 2.53 µM) | 4 | 0.8 | 7 | 1 (≈ 2.53 µM) | 0.5 (≈ 1.26 µM) | ≤ 0.06 | 2 (≈ 5.06 µM) |  | CC(C)CC(=O)NC(=O)[C@@H]1CCCN1C(=O)[C@H](CC1CCCC1)CN(O)C=O |
| 1 (≈ 2.54 µM) | 5 | 0.7 | 9 | 1 (≈ 2.54 µM) | 1 (≈ 2.54 µM) | ≤ 0.06 | 8 (≈ 20.3 µM) |  | O=CN(O)C[C@@H](CC1CCCC1)C(=O)N1CCC[C@H]1C(=O)NC(=O)C1CCC1 |
| 0.5 (≈ 1.32 µM) | 2.3 | 1.2 | 5.5 | 1 (≈ 2.64 µM) | 0.125 (≈ 0.329 µM) | ≤ 0.06 | 2 (≈ 5.27 µM) |  | O=CN(O)C[C@@H](CC1CCCC1)C(=O)N1CCC[C@H]1C(=O)NC(=O)C1CC1 |
| 0.5 (≈ 1.23 µM) | 2.5 | 0.43 | 6.1 | 0.25 (≈ 0.613 µM) | 0.25 (≈ 0.613 µM) | ≤ 0.06 | 1 (≈ 2.45 µM) |  | O=CN(O)C[C@@H](CC1CCCC1)C(=O)N1CCC[C@H]1C(=O)NC(=O)C1CCCC1 |
| 1 (≈ 2.37 µM) | 3.7 | 0.5 | 5.2 | 0.25 (≈ 0.593 µM) | 0.5 (≈ 1.19 µM) | ≤ 0.06 | 1 (≈ 2.37 µM) |  | O=CN(O)C[C@@H](CC1CCCC1)C(=O)N1CCC[C@H]1C(=O)NC(=O)C1CCCCC1 |
| 1 (≈ 2.71 µM) | 4.5 | 1.9 | 13 | 1 (≈ 2.71 µM) | 0.125 (≈ 0.338 µM) | ≤ 0.06 | 4 (≈ 10.8 µM) |  | COC(=O)NC(=O)[C@@H]1CCCN1C(=O)[C@H](CC1CCCC1)CN(O)C=O |
| 0.5 (≈ 1.3 µM) | 2.2 | 0.54 | 7.7 | 0.5 (≈ 1.3 µM) | 0.25 (≈ 0.652 µM) | ≤ 0.06 | 2 (≈ 5.22 µM) |  | CCOC(=O)NC(=O)[C@@H]1CCCN1C(=O)[C@H](CC1CCCC1)CN(O)C=O |
| > 64 | 5.9 | 1.4 | 2.7 | 8 (≈ 18.2 µM) | 16 (≈ 36.5 µM) | 1 (≈ 2.28 µM) | > 64 |  | O=CN(O)C[C@@H](CC1CCCC1)C(=O)N1CCC[C@H]1C(=O)NC(=O)OC1CCNCC1 |
| 0.5 (≈ 1.36 µM) | 2.1 | 0.46 | 6.1 | 1 (≈ 2.71 µM) | 0.25 (≈ 0.679 µM) | ≤ 0.06 | 4 (≈ 10.9 µM) |  | CNC(=O)NC(=O)[C@@H]1CCCN1C(=O)[C@H](CC1CCCC1)CN(O)C=O |
| 1 (≈ 2.52 µM) | 1.6 | 0.31 | 3 | 1 (≈ 2.52 µM) | 2 (≈ 5.04 µM) | ≤ 0.06 | 4 (≈ 10.1 µM) | 99.7 | CC(C)NC(=O)NC(=O)[C@@H]1CCCN1C(=O)[C@H](CC1CCCC1)CN(O)C=O |
| 1 (≈ 2.44 µM) | 1.2 | 0.22 | 2.4 | 0.125 (≈ 0.304 µM) | 1 (≈ 2.44 µM) | ≤ 0.06 | 1 (≈ 2.44 µM) |  | CC(C)(C)NC(=O)NC(=O)[C@@H]1CCCN1C(=O)[C@H](CC1CCCC1)CN(O)C=O |
| 0.125 (≈ 0.306 µM) | 0.9 | 0.3 | 1.8 | 0.125 (≈ 0.306 µM) | 0.5 (≈ 1.22 µM) | ≤ 0.06 | 1 (≈ 2.45 µM) |  | O=CN(O)C[C@@H](CC1CCCC1)C(=O)N1CCC[C@H]1C(=O)NC(=O)NC1CCC1 |
| 0.5 (≈ 1.18 µM) | 0.52 | 0.1 | 2 | 0.125 (≈ 0.296 µM) | 2 (≈ 4.73 µM) | ≤ 0.06 | 1 (≈ 2.37 µM) | 103 | O=CN(O)C[C@@H](CC1CCCC1)C(=O)N1CCC[C@H]1C(=O)NC(=O)NC1CCCC1 |
| 0.5 (≈ 1.15 µM) | 0.93 | 0.2 | 4 | 0.125 (≈ 0.286 µM) | 4 (≈ 9.16 µM) | ≤ 0.06 | 2 (≈ 4.58 µM) |  | O=CN(O)C[C@@H](CC1CCCC1)C(=O)N1CCC[C@H]1C(=O)NC(=O)NC1CCCCC1 |
| 0.5 (≈ 1.12 µM) | 1.7 | 0.19 | 6.5 | 0.125 (≈ 0.281 µM) | 2 (≈ 4.5 µM) | ≤ 0.06 | 0.5 (≈ 1.12 µM) |  | O=CN(O)C[C@@H](CC1CCCC1)C(=O)N1CCC[C@H]1C(=O)NC(=O)NCc1ccccc1 |
| 0.5 (≈ 1.06 µM) | 1 | 0.19 | 4.1 | 0.25 (≈ 0.529 µM) | 8 (≈ 16.9 µM) | ≤ 0.06 | 2 (≈ 4.23 µM) |  | O=CN(O)C[C@@H](CC1CCCC1)C(=O)N1CCC[C@H]1C(=O)NC(=O)NCCCc1ccccc1 |
| 0.5 (≈ 1.27 µM) | 10 | 2.1 | 20 | 1 (≈ 2.54 µM) | 1 (≈ 2.54 µM) | ≤ 0.06 | 2 (≈ 5.07 µM) |  | C=CCNC(=O)NC(=O)[C@@H]1CCCN1C(=O)[C@H](CC1CCCC1)CN(O)C=O |
| 2 (≈ 4.35 µM) | 1.7 | 0.35 | 4.4 | 1 (≈ 2.18 µM) | 2 (≈ 4.35 µM) | ≤ 0.06 | 8 (≈ 17.4 µM) |  | O=CN(O)C[C@@H](CC1CCCC1)C(=O)N1CCC[C@H]1C(=O)NC(=O)NCCc1ccncc1 |
| 2 (≈ 4.35 µM) | 1.4 | 0.37 | 4.7 | 1 (≈ 2.18 µM) | 2 (≈ 4.35 µM) | ≤ 0.06 | > 64 |  | O=CN(O)C[C@@H](CC1CCCC1)C(=O)N1CCC[C@H]1C(=O)NC(=O)NCCc1cccnc1 |
| 1 (≈ 2.18 µM) | 1.4 | 0.35 | 5.9 | 0.5 (≈ 1.09 µM) | 1 (≈ 2.18 µM) | ≤ 0.06 | 4 (≈ 8.7 µM) |  | O=CN(O)C[C@@H](CC1CCCC1)C(=O)N1CCC[C@H]1C(=O)NC(=O)NCCc1ccccn1 |
| 2 (≈ 4.34 µM) | 1.4 | 0.41 | 6.1 | 1 (≈ 2.17 µM) | 2 (≈ 4.34 µM) | ≤ 0.06 | 8 (≈ 17.4 µM) |  | O=CN(O)C[C@@H](CC1CCCC1)C(=O)N1CCC[C@H]1C(=O)NC(=O)NCCc1cnccn1 |
| 4 (≈ 10 µM) | 3.8 | 1.1 | 8.8 | 2 (≈ 5.02 µM) | 0.5 (≈ 1.25 µM) | 0.125 (≈ 0.314 µM) | 32 (≈ 80.3 µM) |  | O=CN(O)C[C@@H](CC1CCCC1)C(=O)N1CCC[C@H]1C(=O)NC(=O)NCCO |
| 4 (≈ 9.7 µM) | 3.2 | 0.77 | 6.9 | 2 (≈ 4.85 µM) | 1 (≈ 2.42 µM) | 0.125 (≈ 0.303 µM) | 16 (≈ 38.8 µM) |  | O=CN(O)C[C@@H](CC1CCCC1)C(=O)N1CCC[C@H]1C(=O)NC(=O)NCCCO |
| 16 (≈ 40.3 µM) | 2.3 | 0.38 | 7 | 16 (≈ 40.3 µM) | > 64 | 2 (≈ 5.03 µM) | > 64 |  | NCCNC(=O)NC(=O)[C@@H]1CCCN1C(=O)[C@H](CC1CCCC1)CN(O)C=O |
| 32 (≈ 75.2 µM) | 3.3 | 0.72 | 6.3 | 8 (≈ 18.8 µM) | 2 (≈ 4.7 µM) | 0.5 (≈ 1.18 µM) | > 64 |  | NC(=O)CCNC(=O)NC(=O)[C@@H]1CCCN1C(=O)[C@H](CC1CCCC1)CN(O)C=O |
| 64 (≈ 143 µM) | 1.3 | 0.15 | 4.3 | 8 (≈ 17.8 µM) | 16 (≈ 35.7 µM) | 0.5 (≈ 1.11 µM) | > 64 |  | O=CN(O)C[C@@H](CC1CCCC1)C(=O)N1CCC[C@H]1C(=O)NC(=O)NCCc1c[nH]cn1 |
